Measurements: publication PMC9352169 (ACS Omega, 2022)
“And” between values parts separate entries of the source, which are not always exact repeats. Equal values may be shown once.

Legend:
zebrafish embryos [1] = assay: Zebrafish embryo acute toxicology; type: in vivo, Danio rerio; conditions: for drop of survival rate when the concentration increased from 15 to 90 μM / morphological changes in zebrafish embryos / LC50: 96 hpf; for morphological changes in zebrafish embryos: even at 90 M (printed); for LC50: zebrafish embryos
supercoiled pcDNA = assay: Photoinduced pcDNA cleavage; type: biochemical; conditions: 250 μM complex + 0.1 μM pcDNA
[2] = Substitution kinetics of chlorides by L-methionine; type: physicochemical; conditions: Nu = L-Met, 35 °C, pH 7.2; for k2^1st × 10^1: first step; for k1^2nd × 10^4: second step (ring closure)
Summary of the method: (§1)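 Chloride substitution was followed by UV-vis under pseudo-first-order conditions: complex 50 μM with the nucleophile in ≥20-fold excess, in 5 mM Tris–HCl/50 mM NaCl, pH 7.2. Complex stocks were 5 mM in 5% DMF. Runs spanned 25–55 °C at 10 °C intervals, and the Tu trace was taken at 524 nm. Rate constants came from kobs vs [nucleophile] plots, with activation parameters from temperature dependence.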

[3] = test system: human breast adenocarcinoma, MCF-7 cell line; assay: MTT cytotoxicity assay, MCF-7; type: cell-based; conditions: for SI (IC50 of Vero cell line/IC50 of MCF-7 cell line): Vero vs MCF-7; for IC50: read-out: IC50 breast cancer MCF-7, MTT, 24 h incubation, n = 3
Summary of the method: (§2)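 MTT viability assay. Vero cells were grown in MEM and MCF-7 cells in DMEM, both with 10% FBS and penicillin/streptomycin, at 37 °C and 5% CO2. Cells were exposed 24 h to test complex at 2, 4, 8, 16, 32 and 64 (DMSO stock). Viability was expressed relative to untreated control and IC50 computed. Values are mean ± SD of three independent experiments. SI = IC50 Vero / IC50 MCF-7.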

[4] = test system: guanosine-5′-monophosphate, 5′-GMP; assay: Substitution kinetics of chlorides by guanosine-5′-monophosphate; type: physicochemical; conditions: Nu = 5′-GMP, 35 °C; for k2^1st × 10^1: first step; for k2^1st × 10^1 / k2^2nd × 10^2: pH 7.2; for k–1^2nd × 10^5: second step back reaction; for k2^2nd × 10^2: second step
Summary of the method: as §1

[5] = Substitution kinetics of chlorides by thiourea; type: physicochemical; conditions: Nu = Tu, 35 °C; for k2^1st × 10^1: first step; for k2^1st × 10^1 / k2^2nd × 10^2: pH 7.2; for k–1^2nd × 10^5: second step back reaction; for k2^2nd × 10^2: second step
Summary of the method: as §1

BSA = BSA (Bos taurus, UniProt P02769); assay: BSA fluorescence quenching titration; type: binding, bovine; conditions: for Ksv × 10^–5: BSA 1.08 μM; for Ksv × 10^–5 / Decrease in initial BSA fluorescence: λem = 348 nm; for kq × 10^–13: BSA quenching; for KF × 10^–5 / n (number of binding sites): BSA, Scatchard; for Decrease in initial BSA fluorescence: pH 7.2
Chain of BSA (P02769 25-607): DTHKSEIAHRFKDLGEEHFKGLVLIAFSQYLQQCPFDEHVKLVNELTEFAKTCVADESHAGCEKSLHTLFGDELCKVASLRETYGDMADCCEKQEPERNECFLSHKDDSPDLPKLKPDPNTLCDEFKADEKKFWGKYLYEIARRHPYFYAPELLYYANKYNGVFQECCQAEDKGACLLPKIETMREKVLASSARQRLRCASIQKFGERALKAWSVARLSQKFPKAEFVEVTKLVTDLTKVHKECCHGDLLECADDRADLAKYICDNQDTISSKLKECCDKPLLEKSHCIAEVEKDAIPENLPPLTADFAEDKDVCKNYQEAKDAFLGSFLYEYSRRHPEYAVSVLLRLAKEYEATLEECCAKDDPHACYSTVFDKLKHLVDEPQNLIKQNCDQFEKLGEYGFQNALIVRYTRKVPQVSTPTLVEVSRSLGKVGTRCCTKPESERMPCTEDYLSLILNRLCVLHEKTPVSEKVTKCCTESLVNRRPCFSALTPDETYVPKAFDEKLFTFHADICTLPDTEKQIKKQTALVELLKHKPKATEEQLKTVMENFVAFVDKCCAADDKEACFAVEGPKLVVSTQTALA
Summary of the method: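 Complex stocks were 5 mM in DMSO, diluted in buffer, and samples were incubated about 14 h at 37 °C before reading. Emission was read at 348 nm and checked for inner-filter effects by UV-vis. Data were fitted by Stern–Volmer and Scatchard analysis.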

CT-DNA = CT-DNA UV-vis absorption titration; type: binding, calf; conditions: Van't Hoff equation ΔG = −RT lnKb
Summary of the method: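 UV-vis titration of test complex (14 μM) with CT-DNA (0–90 μM) in 5 mM Tris–HCl/50 mM NaCl, pH 7.2. Complex came from a 5 mM DMSO stock diluted in buffer, and samples were equilibrated about 14 h at 37 °C. The binding constant came from absorbance changes, and ΔG from it.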

normal Vero cell line = assay: MTT cytotoxicity assay, Vero; type: cell-based; conditions: read-out: IC50 normal Vero, 24 h incubation, n = 3
Summary of the method: as §2

EtBr + CT-DNA adduct = assay: Fluorescence EtBr exchange titration on CT-DNA; type: binding, calf; conditions: for n (number of binding sites) / KF × 10^–4 (Scatchard binding constant) / Kapp × 10^–6 (apparent binding constant) / Ksv × 10^–4 (Stern–Volmer quenching constant) / kq × 10^–12 (bimolecular quenching rate constant): EtBr exchange; for n (number of binding sites): Scatchard; for KF × 10^–4 (Scatchard binding constant) / Kapp × 10^–6 (apparent binding constant) / Ksv × 10^–4 (Stern–Volmer quenching constant) / kq × 10^–12 (bimolecular quenching rate constant) / Decrease in initial EtBr+CT-DNA fluorescence: pH 7.2; for Decrease in initial EtBr+CT-DNA fluorescence: λem = 596 nm, λex = 510 nm
Summary of the method: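 Competitive EtBr displacement used EtBr 20.0 μM and CT-DNA 20.0 μM with test complex added at 0–150 μM, in 5 mM Tris/50 mM NaCl, pH 7.2. Samples were equilibrated about 14 h at 37 °C. Emission was 596 nm (excitation 510 nm), with inner-filter check. Data were analysed as Stern–Volmer Io/I vs [Q] and Scatchard log[(Io–I)/I] vs log[Q].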

zebrafish embryos [6] = conditions: cited from earlier work

Row | Compound | morphological changes in zebrafish embryos (zebrafish embryos [1]) | LC50 (zebrafish embryos [1]) [µM] | % of NC (pcDNA cleavage) (supercoiled pcDNA) [%] | k2^1st × 10^1 [2] [M^–1 s^–1] | k1^2nd × 10^4 [2] | SI (IC50 of Vero cell line/IC50 of MCF-7 cell line) [3] | IC50 [3] [µM] | k2^1st × 10^1 [4] [M^–1 s^–1] | k–1^2nd × 10^5 [4] [s^–1] | k2^2nd × 10^2 [4] [M^–1 s^–1] | k2^1st × 10^1 [5] [M^–1 s^–1] | k–1^2nd × 10^5 [5] [s^–1] | k2^2nd × 10^2 [5] [M^–1 s^–1] | experimental ΔG of binding with BSA (BSA) [kJ mol^–1] | Ksv × 10^–5 (BSA) [M^–1] | kq × 10^–13 (BSA) [M^–1 s^–1] | KF × 10^–5 (BSA) [M^–1] | n (number of binding sites) (BSA) | Decrease in initial BSA fluorescence (BSA) | ΔG of binding with CT-DNA (CT-DNA) [kJ mol^–1] | other results
1 | [Cl-].[Cl-].[Pt+2].[Ru+2].c1ccc(-c2nccnc2-c2ccccn2)nc1.c1cnc2c(c1)ccc1cccnc12.c1cnc2c(c1)ccc1cccnc12 [C1, [(1,10-phenanthroline)2Ru(II)(μ-2,3-bis(2-pyridyl)pyrazine)Pt(II)dichloride]^2+] | did not induce any significant morphological changes | 65.2 ± 1 | ~24 | 0.75 ± 0.11 | 0.37 ± 0.08 ^a s^–1 | 2.12 | 9.1 ± 1.5 | 0.34 ± 0.09 | 0.20 ± 0.02 | 0.75 ± 0.04 | 1.45 ± 0.15 | 1.04 ± 0.04 | 2.73 ± 0.10 | −31.02 | 1.84 ± 0.08 | 1.84 ± 0.16 | 0.47 ± 0.06 | 0.84 ± 0.03 | up to 20% | −30 ± 3 | drop of survival rate when the concentration increased from 15 to 90 μM (zebrafish embryos [1]): 50%; IC50 (normal Vero cell line): 19.3 ± 2.1 µM; n (number of binding sites) (EtBr + CT-DNA adduct): 0.99 ± 0.04; KF × 10^–4 (Scatchard binding constant) (EtBr + CT-DNA adduct): 1.00 ± 0.05 M^–1; Kapp × 10^–6 (apparent binding constant) (EtBr + CT-DNA adduct): 3.33 ± 0.11 M^–1; Ksv × 10^–4 (Stern–Volmer quenching constant) (EtBr + CT-DNA adduct): 1.59 ± 0.07 M^–1; kq × 10^–12 (bimolecular quenching rate constant) (EtBr + CT-DNA adduct): 0.69 ± 0.19 M^–1 s^–1; Decrease in initial EtBr+CT-DNA fluorescence (EtBr + CT-DNA adduct): up to 19%
2 | [Cl-].[Cl-].[Pt+2].[Ru+2].c1ccc(-c2nc3ccccc3nc2-c2ccccn2)nc1.c1cnc2c(c1)ccc1cccnc12.c1cnc2c(c1)ccc1cccnc12 [C2, [(1,10-phenanthroline)2Ru(II)(μ-2,3-bis(2-pyridyl)quinoxaline)Pt(II)dichloride]^2+] | did not induce any significant morphological changes | 96.3 ± 1.4 | ~18 | 1.75 ± 0.18 | 1.02 ± 0.15 ^a s^–1 | 4.38 | 4 ± 1.1 | 0.96 ± 0.13 | 0.84 ± 0.04 | 1.48 ± 0.08 | 4.26 ± 0.21 | 4.35 ± 0.09 | 8.65 ± 0.15 | −31.55 | 2.26 ± 0.15 | 2.26 ± 0.24 | 1.16 ± 0.10 | 1.00 ± 0.05 | ≤ 17% | −35 ± 2 | IC50 (normal Vero cell line): 17.5 ± 1.9 µM; n (number of binding sites) (EtBr + CT-DNA adduct): 0.99 ± 0.05; KF × 10^–4 (Scatchard binding constant) (EtBr + CT-DNA adduct): 1.98 ± 0.11 M^–1; Kapp × 10^–6 (apparent binding constant) (EtBr + CT-DNA adduct): 6.25 ± 0.17 M^–1; Ksv × 10^–4 (Stern–Volmer quenching constant) (EtBr + CT-DNA adduct): 2.83 ± 0.13 M^–1; kq × 10^–12 (bimolecular quenching rate constant) (EtBr + CT-DNA adduct): 1.23 ± 0.24 M^–1 s^–1; Decrease in initial EtBr+CT-DNA fluorescence (EtBr + CT-DNA adduct): ≤ 23%
3 | [Cl-].[Cl-].[Pt+2].[Ru+2].c1ccc(-c2nc3cc4ccccc4cc3nc2-c2ccccn2)nc1.c1cnc2c(c1)ccc1cccnc12.c1cnc2c(c1)ccc1cccnc12 [C3, [(1,10-phenanthroline)2Ru(II)(μ-2,3-bis(2-pyridyl)benzo[g]quinoxaline)Pt(II)dichloride]^2+] | did not induce any significant morphological changes | 149 | 17 | 3.10 ± 0.26 | 2.08 ± 0.33 ^a s^–1 | 5.55 and 5.23 | 3.1 ± 0.8 | 1.39 ± 0.15 | 2.22 ± 0.04 | 2.20 ± 0.10 | 7.57 ± 0.29 | 10.99 ± 0.13 | 14.53 ± 0.22 | −31.97 | 2.65 ± 0.22 | 2.65 ± 0.33 | 6.64 ± 0.17 | 1.01 ± 0.07 | ≤ 10% | −36 ± 3 | % of survival rate (zebrafish embryos [1]; 15 μM, 96 h): 86.7%; embryos abnormal, difficulty growing into juvenile zebrafish (zebrafish embryos [1]; 45 μM or higher concentration): about 25%; % of survival rate (zebrafish embryos [1]; 90 μM, 96 h): 56.7%; drop of survival rate when the concentration increased from 15 to 90 μM (zebrafish embryos [1]): 30%; IC50 (normal Vero cell line): 16.2 ± 1.7 µM; n (number of binding sites) (EtBr + CT-DNA adduct): 1.00 ± 0.07; KF × 10^–4 (Scatchard binding constant) (EtBr + CT-DNA adduct): 3.96 ± 0.17 M^–1; Kapp × 10^–6 (apparent binding constant) (EtBr + CT-DNA adduct): 8.00 ± 0.23 M^–1; Ksv × 10^–4 (Stern–Volmer quenching constant) (EtBr + CT-DNA adduct): 3.92 ± 0.19 M^–1; kq × 10^–12 (bimolecular quenching rate constant) (EtBr + CT-DNA adduct): 1.70 ± 0.31 M^–1 s^–1; Decrease in initial EtBr+CT-DNA fluorescence (EtBr + CT-DNA adduct): ≤ 37%
4 | cis-[Pt(NH3)2Cl2] [cisplatin, reference compound] | did not induce any significant morphological changes | 181 | – | – | – | 4.02 | – | – | – | – | – | – | – | – | – | – | – | – | – | – | % of survival rate (zebrafish embryos [1]; 15 μM, 96 h): over 90%; % of hatching rate (zebrafish embryos [1]; 90 μM, 96 h): about 6.7%; % of survival rate (zebrafish embryos [1]; 90 μM, 96 h): 60%; lethality in zebrafish (zebrafish embryos [6]; 400 μM): lethal outcome; toxicity in developing zebrafish embryos (zebrafish embryos [6]; under 15 μM, delayed hatching up to 120 hpf): nontoxic
